Activity calls are given as the source filed them. The rule behind the calls is not given here.
Tests used:
Assay type in all cases: functional
Xenopus laevis [1] = species: Xenopus laevis; assay: Agonist activity at melatonin receptor in Xenopus laevis melanophores assessed as effect on pigment granule distribution at 100 uM
In short: (§1)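 Agonist response in Xenopus laevis melanophores was tested up to a highest concentration of 100 µM and reported as pEC50. Values are the mean ± SEM of triplicate experiments.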

[2] = Antagonist activity at melatonin receptor in Xenopus laevis melanophores assessed as reduction of melatonin-induced pigment aggregation
In short: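 Antagonism of the melatonin response in Xenopus laevis melanophores was reported as pIC50. Values are the mean ± SEM of triplicate experiments.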

Xenopus laevis [3] = species: Xenopus laevis; assay: Agonist activity at melatonin receptor in Xenopus laevis melanophores assessed as effect on pigment granule distribution at 100 uM relative to melatonin
In short: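 In Xenopus laevis melanophores, maximal agonist action at 100 µM was expressed as a percentage of the response to 1 nM melatonin. Data come from triplicate experiments.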

[4] = Agonist activity at melatonin receptor in Xenopus laevis melanophores assessed as effect on pigment granule distribution; in short: as §1

Row | Activity (Xenopus laevis [1]) | Log IC50 [2] | Activity (Xenopus laevis [3]) [%] | Log EC50 [4] | Structure (SMILES)
1 | inactive | -4.81 |  |  | COc1ccc2c(ccn2CCCN=[N+]=[N-])c1
2 | inactive | -4.72 |  |  | [N-]=[N+]=NCCCc1cc2ccccc2[nH]1
3 | inactive | -4.82 |  |  | [N-]=[N+]=NCCCn1ccc2ccccc21
4 |  | -4.35 | 38 |  | S=C=NCCCc1cc2ccccc2[nH]1
5 | inactive | -4.91 |  |  | COc1ccc2c(ccn2CCCN=C=S)c1
6 | inactive | -5.61 |  |  | CC(=O)NCCc1c(Cc2ccccc2)[nH]c2ccccc12 [LUZINDOLE]
7 |  |  |  | -10.07 | COc1ccc2[nH]cc(CCNC(C)=O)c2c1 [MELATONIN]
8 | inactive | -4.49 |  |  | COc1ccc2[nH]cc(CCCN=C=S)c2c1
9 |  | -4.04 | 28 |  | S=C=NCCCn1ccc2ccccc21
10 | inactive | -5.47 |  |  | COc1ccc2[nH]cc(CCN=C=S)c2c1
11 |  | -4.47 | 41 |  | COc1ccc2[nH]c(CCCN=C=S)cc2c1
12 | inactive | -4.15 |  |  | COc1ccc2[nH]c(CCCN=[N+]=[N-])cc2c1
13 |  | -3.92 | 31 |  | S=C=NCCCc1c[nH]c2ccccc12

Row | Structure (SMILES) | Activity (Xenopus laevis [1]) | Log IC50 [2] | Activity (Xenopus laevis [3]) [%] | Log EC50 [4]
14 | COc1ccc2[nH]cc(CCN=[N+]=[N-])c2c1 | inactive | -5.09 |  | 
15 | COc1ccc2[nH]cc(CCCN=[N+]=[N-])c2c1 | inactive | -5.03 |  | 
16 | [N-]=[N+]=NCCCc1c[nH]c2ccccc12 | inactive | -4.79 |  | 
